FXIIa inh 1536 = inhibitors of human coagulation factor XIIa | P00748 | purified FXIIa, Boc-QGR-AMC fluorogenic substrate, 2 h | inhibition, % at 5 µM | hit rate 0.3% among 220,000; in the data active = inhibition above about 40%
FXIa inh 1536 = blocks human coagulation factor XIa protease activity | inhibition, % at 5 µM | hit rate 0.14% among 220,000 | purified FXIa, Boc-Glu-Ala-Arg-AMC fluorogenic substrate;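 active = inhibition of at least 40%; inactive = inhibition below 40%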;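 note: fluorescence of freed AMC excited at 355 nm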
KLK5 inh = kallikrein 5 (human) inhibition; recombinant hK5, fluorogenic AMC substrate cleavage; inhibition, % at 5 µM; hit rate 0.59% among 210,000; AID 873;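 active = inhibition of 40% or more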
Target sequence (Q9Y337 67-293 limits assumed): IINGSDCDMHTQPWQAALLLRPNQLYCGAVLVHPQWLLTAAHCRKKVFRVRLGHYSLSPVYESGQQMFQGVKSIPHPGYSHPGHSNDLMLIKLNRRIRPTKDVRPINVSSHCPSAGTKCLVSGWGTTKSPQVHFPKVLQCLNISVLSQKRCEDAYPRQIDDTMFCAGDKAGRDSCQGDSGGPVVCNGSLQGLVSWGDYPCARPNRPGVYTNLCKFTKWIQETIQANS
m-calpain inh = calpain II (pig) inhibition; purified calpain II, fluorogenic peptide substrate, 30 min; inhibition, % at 16 µM; hit rate 0.37% among 220,000; AID 1236;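 active = inhibition above about 50%, limit read from the data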
thrombin 1536 = thrombin (human) inhibition | inhibition, % at 5 µM | hit rate 0.26% among 220,000 | AID 1046 | alpha-thrombin, Boc-VPR-AMC fluorogenic substrate cleavage;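 active = inhibition at or above 40%; inactive = inhibition below 40%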
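Material: Human alpha-thrombin protein | Buffer or medium: pH 7.5 Tris-saline with Tween 20 | Reagent: Boc-VPR-AMC substrate, 15 µM final | Schedule: Reaction at ambient temperature | Detection: AMC fluorescence at 355 nm excitation and 460 nm emission | Evaluation: Percent inhibition scaled between no-compound controls and no-enzyme blanks | Controls: no-compound enzyme wells and no-enzyme blanks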
Of the large screens only hits and unclear results are named; the others gave an inactive call. A selection: hits, their analogues and other compounds. The true share with any hit is near 1.4%.

Cc1cccc(OCC(=O)N/N=C/c2ccccc2C(=O)O)c1	FXIa inh 1536 43.1, KLK5 inh 41.9
Cc1[nH]c2ccccc2c1C(=O)COC(=O)Cn1c(C)nc2ccccc21	KLK5 inh 51.7
Cc1cc(C(=O)CN2C(=O)c3ccccc3C2=O)c(C)n1C1CC1	none
CCOC(=O)c1oc2ccccc2c1NC(=O)c1ccccc1OC	KLK5 inh 60
CCC(C)NC(=O)Cn1c(COc2ccc(Cl)cc2Cl)nc2ccccc21 (configuration not stated)	none
COc1ccccc1C(=O)N/C(=C\c1ccc(Br)cc1)C(=O)N1CCCC1	none
Cc1ccc(C)c(S(=O)(=O)ON2C(=O)c3ccccc3C2=O)c1	FXIIa inh 1536 77.1, FXIa inh 1536 62.4, thrombin 1536 47.8
COc1ccc(OC)c(CNc2ccc([N+](=O)[O-])cc2C)c1	FXIIa inh 1536 100.2, m-calpain inh 51.2
O=c1[nH]c2ccc(Cl)cc2c(-c2ccccc2)c1N1CCOCC1	thrombin 1536 42.6
O=C(C1CCCCC1)N1CCC(c2nc3ccccc3[nH]2)CC1	KLK5 inh 71.5
O=C(Oc1cc2oc(=O)c3c(c2cc1Cl)CCCC3)c1ccco1	none
O=C1c2ccccc2C(=O)N1CCN1CCCCC1	KLK5 inh 51
COc1cc(NC(=S)NCCC(c2ccccc2)c2ccccc2)cc(OC)c1	none
O=C(Cn1c(/C=C/c2ccccc2)nc2ccccc21)Nc1ccc(F)cc1	FXIIa inh 1536 40.3
O=C(COc1ccc(-c2ccccc2)cc1)N1CCN(C(=O)c2cccs2)CC1	none
COc1ccc(Br)cc1/C=N/NC(=O)CN1CCN(Cc2ccccc2)CC1	KLK5 inh 41
C/C(=N\NC(=S)Nc1ccc(C)c(C)c1)c1ccc(N2CCOCC2)cc1	none
Nc1nc(SCc2ccc(Cl)c(Cl)c2)n[nH]1	none
CC12CCC(C(=O)N3CCN(c4ccccc4)CC3)(CC1=O)C2(C)C (configuration not stated)	KLK5 inh 54
CC(NC(=O)c1ccco1)C(=O)OC(C)C(=O)NCc1ccccc1 (configuration not stated)	KLK5 inh 41.5
COc1ccc(N2CC(C(=O)O)CC2=O)cc1 (configuration not stated)	none
Cc1cc(C)nc(N/N=C/C2=C(O)CC(c3ccccc3)CC2=O)n1 (configuration not stated)	none
S=C(NCc1ccco1)N/N=C/c1ccc(Cl)cc1	m-calpain inh 67.7
CCCN1C(=O)/C(=C/c2cc(C)n(C)c2C)SC1=Nc1ccc(OC)cc1	none
COc1ccc(NC(=O)c2ccc(Cn3cc(Cl)cn3)cc2)cc1	none
Cc1ccc(-c2c[n+](CC(=O)Nc3nc(-c4ccc(F)cc4)cs3)c3n2CCC3)cc1	KLK5 inh 49.2
COc1cccc(/C=N/NC(=O)CCn2cnc3ccccc32)c1	none
C(#CC12CC3CC(CC(C3)C1)C2)CN1CCOCC1	none
Cc1ccc(C)c(C(=O)NC2CC(C)(C)NC(C)(C)C2)c1	none
CCc1ccc2[nH]c(=O)c(C(c3nnnn3CC3CCCO3)N3CCN4CCCC4C3)cc2c1 (configuration not stated)	none
CCCCCCCCCC(=O)Nn1cnc2ccccc2c1=O	FXIIa inh 1536 52.0, KLK5 inh 70.0
O=C1N(Cc2cccc(Cl)c2)C[C@@H]2C[C@@H](c3cccn3-c3cccnc3)N3CCC[C@@]123	none (no result: thrombin 1536)
CCCCC(=O)Nc1ncc2c(n1)CC(C)(C)CC2=O	none
CC(C)(C)c1ccc(OCc2nnc(SCC(N)=O)n2N)cc1	none
O=C(CN(Cc1ccccc1F)C(=O)Cn1nnc(-c2cccs2)n1)NCC1CCCO1 (configuration not stated)	KLK5 inh 53.4

High-throughput results deposited in PubChem by several laboratories.
